In ChEMBL document CHEMBL1833966, “Synthesis and evaluation of quinazolin-4-ones as hypoxia-inducible factor-1α inhibitors” (Bioorg Med Chem Lett, 2011):
The source made the active and inactive calls. The calls are words filed in the database; no cut-off is given here.

test system: ME-180; test: Inhibition of hypoxia-induced HIF1alpha protein accumulation in human HRE-bla-ME180 cells at 10 uM after 17 hrs by Western blot analysis; assay type: functional, cell-based; conditions: not given
Outline: (§1)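 HRE-bla ME-180 cells, 1 × 10^6 per well, cultured 6 h, then exposed 17 h to compound in DMSO at 1% oxygen; DMSO under normal atmosphere as negative control. Lysis on ice with protease inhibitor, centrifugation, 25 ug protein on 10% Tris-Glycine SDS-PAGE, PVDF transfer. Blotted with anti-HIF-1α (1:250), β-actin (1:5000) loading control, HRP secondary, luminol detection.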

Structure (SMILES) | inhibition
CCOc1ccccc1-n1c(CN2CCOCC2)nc2ccccc2c1=O | Active

test system: ME-180; test: Inhibition of hypoxia-induced HIF1alpha protein accumulation in human HRE-bla-ME180 cells at 1 uM after 17 hrs by Western blot analysis; assay type: functional, cell-based; conditions: not given; outline: as §1

Structure (SMILES) | inhibition
CCOc1ccccc1-n1c(CN2CCOCC2)nc2ccccc2c1=O | inactive
CCOc1ccccc1-n1c(CN2CCNCC2)nc2ccccc2c1=O | Active

molecular target: T1, Hypoxia-inducible factor 1-alpha (Homo sapiens, UniProt Q16665); test: Inhibition of hypoxia-induced HIF1alpha activation in human ME180 cells by HRE3-Bla-[…] reporter gene assay; assay type: cell-based, ME-180; conditions: me-180
Outline: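 HRE-bla ME-180 reporter cells, 2500 per well, given compound by pin transfer (261-fold dilution), then held 17 h at 37 °C under 1% oxygen. LiveBLAzer B/G FRET β-lactamase substrate added, 2.5 h at room temperature; fluorescence read at 405 nm excitation, 460 and 530 nm emission. IC50 is the mean of three independent experiments.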
Target sequence in this assay (Q16665 whole entry): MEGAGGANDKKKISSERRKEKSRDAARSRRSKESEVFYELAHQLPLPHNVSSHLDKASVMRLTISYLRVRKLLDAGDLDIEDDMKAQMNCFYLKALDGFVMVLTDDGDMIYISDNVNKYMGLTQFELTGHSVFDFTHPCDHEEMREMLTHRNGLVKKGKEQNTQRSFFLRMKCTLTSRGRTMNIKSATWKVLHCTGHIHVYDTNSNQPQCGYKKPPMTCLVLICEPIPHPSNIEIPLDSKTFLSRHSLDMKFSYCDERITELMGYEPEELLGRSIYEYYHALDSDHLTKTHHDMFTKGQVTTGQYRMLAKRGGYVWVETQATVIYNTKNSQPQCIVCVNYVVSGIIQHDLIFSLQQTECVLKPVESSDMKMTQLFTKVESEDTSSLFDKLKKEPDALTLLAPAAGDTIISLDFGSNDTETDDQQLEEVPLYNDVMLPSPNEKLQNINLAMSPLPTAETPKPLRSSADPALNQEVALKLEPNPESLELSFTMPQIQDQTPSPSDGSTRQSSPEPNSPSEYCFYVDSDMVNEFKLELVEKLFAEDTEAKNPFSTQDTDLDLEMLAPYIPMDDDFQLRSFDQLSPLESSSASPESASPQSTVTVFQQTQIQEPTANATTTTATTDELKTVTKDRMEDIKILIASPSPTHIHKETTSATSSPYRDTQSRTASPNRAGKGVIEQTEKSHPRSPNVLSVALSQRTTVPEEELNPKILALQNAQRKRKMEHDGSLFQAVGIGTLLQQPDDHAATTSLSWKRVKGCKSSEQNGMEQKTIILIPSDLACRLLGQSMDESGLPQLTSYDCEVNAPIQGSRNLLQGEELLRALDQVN

Structure (SMILES) | IC50
O=C(c1ccco1)N1CCN(Cc2nc3ccccc3c(=O)n2-c2ccccc2)CC1 | Not Active
CCOc1ccccc1-n1c(CN2CCN(C(=O)c3ccco3)CC2)nc2cc(OC)c(OC)cc2c1=O | Not Active
Cc1ccccc1-n1c(CN2CCN(C(=O)c3ccco3)CC2)nc2ccccc2c1=O | Not Active
CC(C)(C)c1ccccc1-n1c(CN2CCN(C(=O)c3ccco3)CC2)nc2ccccc2c1=O | Not Active
O=C(c1ccco1)N1CCN(Cc2nc3ccccc3c(=O)n2-c2ccc(F)cc2)CC1 | Not Active
O=C(c1ccco1)N1CCN(Cc2nc3ccccc3c(=O)n2-c2ccccc2Oc2ccccc2)CC1 | Not Active
O=C(c1ccco1)N1CCN(Cc2nc3ccccc3c(=O)n2-c2ccccc2F)CC1 | Not Active
O=C(c1ccco1)N1CCN(Cc2nc3ccccc3c(=O)n2-c2ccccc2C(F)(F)F)CC1 | Not Active
CCOc1ccccc1-n1c(CN2CCCCC2)nc2ccccc2c1=O | Not Active
O=C(c1ccco1)N1CCN(Cc2nc3ccccc3c(=O)n2-c2ccccc2OCc2ccccc2)CC1 | Not Active
O=C(c1ccco1)N1CCN(Cc2nc3ccccc3c(=O)n2-c2ccccc2[N+](=O)[O-])CC1 | Not Active
CCOc1ccccc1-n1c(CN2CCN(C(=O)c3ccco3)CC2)nc2ccc(I)cc2c1=O | Not Active
COc1ccc(-n2c(CN3CCNCC3)nc3ccccc3c2=O)cc1 | Not Active
CCOc1ccccc1-n1c(CN2CCN(C(=O)c3ccco3)CC2)nc2cccc(OC)c2c1=O | Not Active
O=C(c1ccco1)N1CCN(Cc2nc3ccccc3c(=O)n2-c2ccccc2Cl)CC1 | Not Active

same assay, conditions: read-out: IC50

Structure (SMILES) | IC50 [µM]
CCOc1ccccc1-n1c(CC2CCN(C(=O)c3ccco3)CC2)nc2ccccc2c1=O | 27.6
CCOc1ccccc1-n1c(CN2CCCNCC2)nc2ccccc2c1=O | 0.16
CCSc1ccccc1-n1c(CN2CCNCC2)nc2ccccc2c1=O | 3.5
CCOc1ccccc1-n1c(CN2CCN(C(=O)c3ccccc3)CC2)nc2ccccc2c1=O | 1.7
CCOc1ccccc1-n1c(CN2CCN(C(=O)c3ccco3)CC2)nc2ccccc2c1=O | 0.43
CC(C)COc1ccccc1-n1c(CN2CCNCC2)nc2ccccc2c1=O | 6.2
CCOc1ccccc1-n1c(CN2CCOCC2)nc2ccccc2c1=O | 27.6
COc1ccc([N+](=O)[O-])cc1-n1c(CN2CCNCC2)nc2ccccc2c1=O | 4.2
CCOc1ccccc1-n1c(CN2CCN(C(=O)c3ccco3)CC2)nc2cccc(C)c2c1=O | 1.2
O=c1c2ccccc2nc(CN2CCNCC2)n1-c1ccccc1OCc1ccccc1 | 22.9
CCOc1ccccc1-n1c(CN2CCN(C(C)=O)CC2)nc2ccccc2c1=O | 0.47
CCOc1ccccc1-n1c(CN2CCN(Cc3ccccc3)CC2)nc2ccccc2c1=O | 27.5
CCOc1ccccc1-n1c(CN2CCNCC2)nc2ccccc2c1=O | 0.09
COc1ccc(C(F)(F)F)cc1-n1c(CN2CCNCC2)nc2ccccc2c1=O | 0.2
CCNc1ccccc1-n1c(CN2CCNCC2)nc2ccccc2c1=O | 4.1
CCOc1ccccc1-n1c(CN2CCN(C)CC2)nc2ccccc2c1=O | 0.81
CCOC(=O)N1CCN(Cc2nc3ccccc3c(=O)n2-c2ccccc2OCC)CC1 | 9.4
COc1ccccc1-n1c(CN2CCN(C(=O)c3ccco3)CC2)nc2ccccc2c1=O | 3.3

molecular target: T1, Hypoxia-inducible factor 1-alpha; test: Ratio of NCGC00056044 IC50 to compound IC50 for hypoxia-induced HIF1alpha activation in human ME180 cells by HRE3-Bla-[…] reporter gene assay; assay type: cell-based; conditions: ME-180
Target sequence in this assay (Q16665 whole entry, looked up): as the sequence (Q16665 whole entry) above

Structure (SMILES) | Ratio IC50
CCOc1ccccc1-n1c(CN2CCNCC2)nc2ccccc2c1=O | 5
